Assay results published in ChEMBL document CHEMBL1125330, “N-substituted pyrazino[2,3-c][1,2,6]thiadiazine 2,2-dioxides. A new class of diuretics” (J Med Chem, 1992).

Columns and labels:
[1] = test system: Rattus norvegicus; experiment: Mean urinary output in rats when compound administered at 0 mg/kg po and vehicle dosed at 0 umol/kg; assay type: ADME, organism-based, Urine; set-up: dose 0 mg/kg, route oral; details: in vivo
Outline: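 Water-loaded male Sprague-Dawley rats (HC/CFY, 175-200 g) fasted and without water for 18 h. Oral gavage of 2.5-160 mg/kg in 1% CMC with 0.1% Tween 80, then distilled water 2.5 mL/100 g po. Urine collected 6 h in metabolic cages, mean output in mL/6 h/kg bw. Unpaired Student t-test against vehicle; dose-response by linear regression.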

[2] = test system: Rattus norvegicus; experiment: Mean sodium excretion in rats when compound administered at 0 mg/kg po and vehicle dosed at 0 umol/kg; assay type: ADME, organism-based; set-up: dose 0 mg/kg, route oral; details: in vivo
Outline: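 Male Sprague-Dawley rats (HC/CFY, 175-200 g) fasted and water-deprived 18 h before and during the test. Dosed by gavage at 2.5-160 mg/kg in 1% carboxymethyl cellulose/0.1% Tween 80, 0.5 mL/100 g bw. Immediately hydrated with water (2.5 mL/100 g bw, po). Urine collected 6 h in metabolic cages; Na+ and K+ by flame photometry; mean mequiv/6 h/kg bw; nonpaired Student t-test.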

[3] = organism: Rattus norvegicus; experiment: Dose required to produce increase in 50 % in urine production vs control groups; assay type: functional; details: Rattus norvegicus, Urine
Outline: (§1)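 Male Sprague-Dawley rats (HC/CFY, 175-200 g), fasted and water-deprived 18 h before and during the test. Compound dosed by gavage in 1% carboxymethyl cellulose/0.1% Tween 80, then water load 2.5 mL/100 g bw po. Urine collected 6 h in metabolic cages; Na+ by flame photometry. Effective doses vs vehicle controls derived by linear regression of dose-response data.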

[4] = test system: Rattus norvegicus; experiment: Mean potassium excretion in rats when compound administered at 0 mg/kg po and vehicle dosed at 0 umol/kg; assay type: ADME, organism-based; set-up: dose 0 mg/kg, route oral; details: in vivo
Outline: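 Male Sprague-Dawley rats (HC/CFY, 175-200 g), no food or water for 18 h before and during the test. Single gavage dose (2.5-160 mg/kg; vehicle 1% carboxymethyl cellulose/0.1% Tween 80, 0.5 mL/100 g bw), then distilled water 2.5 mL/100 g bw po. Individual metabolic cages, 6 h urine. K+ by flame photometry, Cl- colorimetric, as mequiv/6 h/kg bw; unpaired Student t-test vs control.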

[5] = test system: Rattus norvegicus; experiment: Dose required to produce an excretion of 2 mequiv of Na+/kg bw/6h vs control groups; assay type: functional; outline: as §1
[6] = organism: Rattus norvegicus; experiment: Dose required to produce increase in 200 % in urine production vs control groups; assay type: functional; outline: as §1
[7] = organism: Rattus norvegicus; details: in vivo, po, 80 mg/kg
[8] = test system: Rattus norvegicus; experiment: Post dosing time interval of maximum activity; assay type: functional
Outline: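 Interval of peak activity taken from timed urine collections (0-1, 1-2, 2-3, 3-4, 4-6 h) after a single oral dose in water-loaded fasted rats, […]. Urine volume and Na+ excretion followed over time.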

Q: What does the source list for NS(=O)(=O)c1cc(C(=O)O)c(NCc2ccco2)cc1Cl [FUROSEMIDE]?
A: V [1]: 24.04 ml 6hr-1 (kg of body weight)-1; Na [2]: 0.39 m equiv 6hr-1 kg-1 (body weight)-1; ED50 [3]: 12.1 mg/kg; K [4]: 0.47 m equiv 6hr-1 kg-1 (body weight)-1; ED2 [5]: 12.95 mg/kg; ED200 [6]: 70.59 mg/kg; V [7]: 75.5 ml 6hr-1 (kg of body weight)-1; Time [8]: 1 h
